Among the data in ChEMBL document CHEMBL1126779, “Antagonism of 1-(2,5-dimethoxy-4-methylphenyl)-2-aminopropane stimulus with a newly identified 5-HT2- versus 5-HT1C-selective antagonist” (J Med Chem, 1993) are Ki and Ratio values, retold here.

For assay [1], the target named is T1, 5-hydroxytryptamine receptor 1A (Rattus norvegicus, UniProt P19327).
T1 sequence (P19327 whole entry): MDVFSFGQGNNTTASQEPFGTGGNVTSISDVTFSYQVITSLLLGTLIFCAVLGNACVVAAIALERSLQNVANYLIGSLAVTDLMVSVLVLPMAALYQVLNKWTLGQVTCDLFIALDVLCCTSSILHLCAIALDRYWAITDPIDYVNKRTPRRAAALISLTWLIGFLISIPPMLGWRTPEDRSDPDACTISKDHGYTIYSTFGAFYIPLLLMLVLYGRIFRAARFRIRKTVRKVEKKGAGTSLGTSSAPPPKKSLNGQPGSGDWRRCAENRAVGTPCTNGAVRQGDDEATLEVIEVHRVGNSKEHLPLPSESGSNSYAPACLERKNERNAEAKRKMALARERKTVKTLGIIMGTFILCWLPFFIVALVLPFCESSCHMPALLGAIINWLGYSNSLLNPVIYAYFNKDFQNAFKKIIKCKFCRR
Put plainly: Tested for binding affinity against 5-hydroxytryptamine 1A receptor from rat frontal cortical regions using [3H]8-OH-DPAT as radioligand.

Assay [2] deals with Serotonin 2 (5-HT2) receptor (Rattus norvegicus) (UniProt P30994+P08909+P14842). In words: Selectivity ratio, Ki against 5-HT1C versus 5-HT2. Format: protein assay. In outline:
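Rat frontal cortex homogenate (male Sprague-Dawley) was washed and preincubated 15 min at 37 °C in 50 mM Tris HCl, 0.5 mM EDTA, 10 mM MgCl2, pH 7.4, with 0.1% ascorbate and 10^-6 M pargyline. […] Nonspecific binding was set with 1.0 µM mianserin. Tubes ran 15 min at 37 °C in triplicate before filtration.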

Assay [3] concerns the target Serotonin 2 (5-HT2) receptor (Rattus norvegicus, UniProt P30994+P08909+P14842). In words: Tested for binding affinity against 5-hydroxytryptamine 2 receptor from rat frontal cortical regions using [3H]ketanserin as radioligand. Format: protein assay. In outline:
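Frontal cortex from male Sprague-Dawley rats was homogenized in Tris HCl/EDTA/MgCl2 buffer, pH 7.4, containing ascorbate and pargyline. Each triplicate tube held 5 mg wet tissue and 0.4 nM [3H]ketanserin, with nonspecific binding defined by 1.0 µM cinanserin. Incubation was 15 min at 37 °C, then glass-fiber filtration and an ice-cold wash. IC50 was converted to Ki using radioligand KD from saturation experiments.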

Assay [4] has as its target T2, 5-hydroxytryptamine receptor 2C (Rattus norvegicus, UniProt P08909).
T2 sequence (P08909 whole entry): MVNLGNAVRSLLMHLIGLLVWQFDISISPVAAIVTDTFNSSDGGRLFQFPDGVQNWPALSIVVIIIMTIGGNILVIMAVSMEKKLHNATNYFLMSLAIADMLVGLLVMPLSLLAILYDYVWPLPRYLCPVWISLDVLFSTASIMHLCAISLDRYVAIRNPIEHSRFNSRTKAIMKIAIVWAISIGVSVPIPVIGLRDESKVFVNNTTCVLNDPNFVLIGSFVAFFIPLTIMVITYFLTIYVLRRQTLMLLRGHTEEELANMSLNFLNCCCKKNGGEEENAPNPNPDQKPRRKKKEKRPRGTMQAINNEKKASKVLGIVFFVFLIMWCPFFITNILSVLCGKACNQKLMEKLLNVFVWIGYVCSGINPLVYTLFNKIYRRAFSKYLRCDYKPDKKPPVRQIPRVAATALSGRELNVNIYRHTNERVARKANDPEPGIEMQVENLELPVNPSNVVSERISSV
Put plainly: Tested for binding affinity against 5-hydroxytryptamine 1C receptor from rat frontal cortical regions using [3H]mesulergine as radioligand. In outline:
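Rat frontal cortex homogenate (male Sprague-Dawley) was washed and preincubated 15 min at 37 °C in 50 mM Tris HCl, 0.5 mM EDTA, 10 mM MgCl2, pH 7.4, with 0.1% ascorbate and 10^-6 M pargyline. Nonspecific binding was set with 1.0 µM mianserin. Tubes ran 15 min at 37 °C in triplicate before filtration.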

The next assay concerns the target D(1A) dopamine receptor (Mus musculus, UniProt Q61616). In words: Tested for binding affinity against dopamine receptor D1.
A further assay deals with D(2) dopamine receptor (Homo sapiens, UniProt P14416). Put plainly: Tested for binding affinity against dopamine receptor D2.
D(2) dopamine receptor, sequence (P14416 whole entry): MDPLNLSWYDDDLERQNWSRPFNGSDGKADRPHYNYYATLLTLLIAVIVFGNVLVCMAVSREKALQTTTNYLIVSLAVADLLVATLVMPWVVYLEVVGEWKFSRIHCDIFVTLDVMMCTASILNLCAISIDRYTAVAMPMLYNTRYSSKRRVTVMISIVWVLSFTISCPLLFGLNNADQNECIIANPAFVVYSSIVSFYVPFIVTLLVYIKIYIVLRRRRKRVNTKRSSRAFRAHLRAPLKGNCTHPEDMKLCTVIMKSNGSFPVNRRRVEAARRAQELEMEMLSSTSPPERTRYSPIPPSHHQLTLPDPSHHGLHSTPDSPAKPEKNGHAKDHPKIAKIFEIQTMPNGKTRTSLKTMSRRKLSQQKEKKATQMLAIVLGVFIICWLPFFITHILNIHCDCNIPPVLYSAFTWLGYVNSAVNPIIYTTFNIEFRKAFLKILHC

Serotonin 2 (5-HT2) receptor (Rattus norvegicus), sequence (P14842 whole entry, looked up, one chain of several): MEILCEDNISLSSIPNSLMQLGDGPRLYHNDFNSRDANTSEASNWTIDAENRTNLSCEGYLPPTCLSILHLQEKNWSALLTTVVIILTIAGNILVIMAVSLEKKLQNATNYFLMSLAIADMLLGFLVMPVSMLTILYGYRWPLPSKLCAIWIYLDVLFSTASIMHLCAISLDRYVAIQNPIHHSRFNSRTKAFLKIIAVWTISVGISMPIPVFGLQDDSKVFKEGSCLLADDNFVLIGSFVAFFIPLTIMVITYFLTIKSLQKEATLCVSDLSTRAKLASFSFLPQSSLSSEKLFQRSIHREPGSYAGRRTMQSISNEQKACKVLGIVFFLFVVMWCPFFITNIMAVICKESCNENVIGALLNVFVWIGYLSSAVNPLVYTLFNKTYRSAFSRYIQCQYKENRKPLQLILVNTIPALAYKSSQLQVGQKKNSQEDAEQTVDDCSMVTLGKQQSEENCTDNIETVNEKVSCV
Serotonin 2 (5-HT2) receptor (Rattus norvegicus), sequence (P30994 whole entry, looked up, one chain of several): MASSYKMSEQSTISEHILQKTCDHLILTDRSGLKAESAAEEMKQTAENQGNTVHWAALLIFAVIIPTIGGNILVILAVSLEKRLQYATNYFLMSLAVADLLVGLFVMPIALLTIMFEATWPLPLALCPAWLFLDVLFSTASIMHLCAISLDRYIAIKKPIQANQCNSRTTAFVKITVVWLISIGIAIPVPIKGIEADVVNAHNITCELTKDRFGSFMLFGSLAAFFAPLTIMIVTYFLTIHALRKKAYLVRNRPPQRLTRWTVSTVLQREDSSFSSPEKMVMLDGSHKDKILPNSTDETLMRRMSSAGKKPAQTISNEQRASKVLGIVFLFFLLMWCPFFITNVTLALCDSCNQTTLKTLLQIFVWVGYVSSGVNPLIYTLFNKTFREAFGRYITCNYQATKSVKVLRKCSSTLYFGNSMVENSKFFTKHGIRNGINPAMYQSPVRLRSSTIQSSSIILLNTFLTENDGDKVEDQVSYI
D(1A) dopamine receptor, sequence (Q61616 whole entry): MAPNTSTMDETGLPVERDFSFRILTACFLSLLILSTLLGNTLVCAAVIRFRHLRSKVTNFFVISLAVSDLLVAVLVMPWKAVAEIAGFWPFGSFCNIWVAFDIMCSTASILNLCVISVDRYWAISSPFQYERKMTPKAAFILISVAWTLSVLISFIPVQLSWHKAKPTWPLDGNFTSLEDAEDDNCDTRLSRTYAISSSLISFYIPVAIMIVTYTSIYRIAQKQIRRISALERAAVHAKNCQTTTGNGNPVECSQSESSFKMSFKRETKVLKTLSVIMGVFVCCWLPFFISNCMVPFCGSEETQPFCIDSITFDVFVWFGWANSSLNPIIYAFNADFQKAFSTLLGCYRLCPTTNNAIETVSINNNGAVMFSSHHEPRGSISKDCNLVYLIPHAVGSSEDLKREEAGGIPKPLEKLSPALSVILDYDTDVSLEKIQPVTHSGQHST

By Ki is commonly meant a measure of affinity in units of concentration, obtained from inhibition or displacement. The molecule `O=C(CCCN1CCC(C(=O)c2ccc(F)cc2)CC1)c1ccc(F)cc1` [LENPERONE] returned an inhibitory constant (Ki) in assay [1] of 305 nM.
For the molecule `O=C(CCCN1CCC(Cc2ccccc2)CC1)c1ccc(F)cc1`, the Ratio in assay [2] was determined as 35. The Ki in assay [1] amounted to 180 nM; in assay [3], 50 nM; in assay [4], 1650 nM.
Take `NCCCC(=O)c1ccc(F)cc1`: the Ki in assay [1], in assay [3] and in assay [4] was greater than 100000 nM throughout.
On to `Fc1ccc(OCCCN2CCC(Nc3ccccc3)CC2)cc1`, for which the Ratio in assay [2] came out at 40. Besides, the Ki came out at 120 nM in assay [1], 88 nM in assay [3] and 3600 nM in assay [4].
With `O=C1NCN(c2ccccc2)C12CCN(CCc1ccccc1)CC2`, the Ratio in assay [2] came to 10. Moreover, the values for the Ki in assay [1], in assay [3] and in assay [4] were 1020 nM, 570 nM and 6000 nM, respectively.
On to `O=C(NC1CCN(CCCOc2ccc(F)cc2)CC1)c1ccccc1`, for which the Ratio in assay [2] was greater than 140. The figures for the Ki in assay [3] and in assay [4] were 70 nM and greater than 10000 nM, respectively.
Turning to `O=C1NCN(c2ccccc2)C12CCNCC2`, the inhibition constant (Ki) in assay [1], in assay [3] and in assay [4] was greater than 10000 nM in each case.
In the case of `O=C1NCN(c2ccccc2)C12CCN(CCCCOc1ccccc1)CC2`, in assay [2], the Ratio was greater than 30. Moreover, the Ki in assay [1] was 30 nM; in assay [3] it was 325 nM; in assay [4], greater than 10000 nM.
In the case of `O=C(Nc1ccccc1)C1CCN(CCCOc2ccc(F)cc2)CC1`, the Ratio in assay [2] is greater than 100. Besides, the Ki in assay [3] is 95 nM; in assay [4] it was greater than 10000 nM.
For the molecule `CN(C)CCCC(=O)c1ccc(F)cc1`, the Ratio in assay [2] is 40. In addition, the inhibitory constant (Ki) in assay [3] is 80 nM; in assay [4], 3300 nM.
Turning to `O=C1NCN(c2ccccc2)C12CCN(CCCc1ccccc1)CC2`, the Ratio in assay [2] is greater than 30. The values for the inhibition constant (Ki) in assay [1], in assay [3] and in assay [4] were 105 nM, 230 nM and greater than 10000 nM, respectively.
On to `O=C(CCCN1CCC(NC(=O)c2ccccc2)CC1)c1ccc(F)cc1`, for which, in assay [2], the Ratio was greater than 140. Further, the Ki in assay [3] was 70 nM; in assay [4], greater than 10000 nM.
With `O=C1NCN(c2ccccc2)C12CCN(CCCOc1ccc([N+](=O)[O-])cc1)CC2`, the Ratio in assay [2] is greater than 10. Also, the values for the inhibition constant (Ki) in assay [1], in assay [3] and in assay [4] were 1160 nM, 600 nM and greater than 10000 nM, respectively.
For `COc1ccc(OCCCN2CCC3(CC2)C(=O)NCN3c2ccccc2)cc1`, the Ratio in assay [2] is greater than 10. In addition, the Ki in assay [1] is 445 nM; in assay [3], 1000 nM; in assay [4], greater than 10000 nM.
For `O=C1NCN(c2ccccc2)C12CCN(CCCOc1ccc(F)cc1)CC2` [SPIRAMIDE], the Ratio in assay [2] stood at 2100. In addition, the Ki at D(1A) dopamine receptor was 2530 nM; in assay [1], 50 nM; on D(2) dopamine receptor, 3 nM; in assay [3], 2 nM; in assay [4] it was 4300 nM.
As for `NCCCOc1ccc(F)cc1`, the Ratio in assay [2] is greater than 5. For the same molecule, the Ki in assay [3] was 1400 nM; in assay [4], greater than 10000 nM.
As for `O=C1NCN(c2ccccc2)C12CCN(CCCOc1ccccc1)CC2`, in assay [2], the Ratio is greater than 2000. Besides, the inhibition constant (Ki) in assay [1] was 75 nM; in assay [3], 5 nM; in assay [4] it was greater than 10000 nM.
Consider `O=C(CCCN1CCCCC1)c1ccc(F)cc1` [PRIMAPERONE], for which the Ratio in assay [2] was greater than 70. For the same molecule, the Ki in assay [1] is greater than 10000 nM; in assay [3] it was 140 nM; in assay [4], greater than 10000 nM.
In the case of `O=C(c1ccc(F)cc1)C1CCN(CCCOc2ccc(F)cc2)CC1`, the Ratio in assay [2] worked out at 40. For the same molecule, the inhibitory constant (Ki) amounted to 285 nM in assay [1], 8 nM in assay [3] and 335 nM in assay [4].
For the molecule `CN(C)CCCOc1ccc(F)cc1`, the Ratio in assay [2] was greater than 30. Also, the Ki in assay [3] is 295 nM; in assay [4] it was greater than 10000 nM.
Consider `O=C1NCN(c2ccccc2)C12CCN(CCCCc1ccc(F)cc1)CC2`, for which the Ratio in assay [2] amounted to 650. For the same molecule, the Ki is 110 nM in assay [1], 5 nM in assay [3] and 3200 nM in assay [4].
In the case of `O=C1NCN(c2ccccc2)C12CCN(CCCCc1ccccc1)CC2`, the Ratio in assay [2] was greater than 300. The Ki in assay [1] was 85 nM; in assay [3], 30 nM; in assay [4] it was greater than 10000 nM.
Regarding `c1ccc(CCCCN2CCN(c3ccccc3)CC2)cc1`, in assay [1], the Ki came to 1 nM.
As to `O=C(CCCN1CCC2(CC1)C(=O)NCN2c1ccccc1)c1ccc(F)cc1` [SPIPERONE], the affinity in assay [1], expressed as Ki, was 49 nM.
Turning to `CN(c1ccccc1)C1CCN(CCCOc2ccc(F)cc2)CC1`, the Ratio in assay [2] stood at 90. In addition, the Ki in assay [1] worked out at 110 nM; in assay [3], 32 nM; in assay [4], 2870 nM.
